Source: ChEMBL document CHEMBL4765302, “Design, synthesis and biological evaluation of novel histone deacetylase1/2 (HDAC1/2) and cyclin-dependent Kinase2 (CDK2) dual inhibitors against malignant cancer” (Eur J Med Chem, 2020)
The source made the active and inactive calls. The rule behind the calls is not given here.

Legend:
[1] = tested on: NCI-H460; assay: Induction of apoptosis in human NCI-H460 cells assessed as necrotic cells at 0.5 uM incubated for 48 hrs by annexin V-FITC and PI staining based flow cytometry (reference value: 0.632 %); format: functional
[2] = tested on: NCI-H460; assay: Induction of apoptosis in human NCI-H460 cells assessed as viable cells at 0.5 uM incubated for 48 hrs by annexin V-FITC and PI staining based flow cytometry (reference value: 90.4 %); format: functional; conditions: read-out: Activity
[3] = tested on: A-375; assay: Induction of apoptosis in human A-375 cells assessed as viable cells at 1 uM incubated for 48 hrs by annexin V-FITC and PI staining based flow cytometry (reference value: 96.3 %); format: functional; conditions: read-out: Activity
[4] = tested on: HeLa; assay: Induction of apoptosis in human HeLa cells assessed as viable cells at 0.5 uM incubated for 48 hrs by annexin V-FITC and PI staining based flow cytometry (reference value: 98.5 %); format: functional; conditions: read-out: Activity
[5] = tested on: HepG2; assay: Cytotoxicity against human HepG2 cells assessed as effect on cell morphology at 0.5 to 8 micromol incubated for 48 hrs by microscopic analysis; format: functional, cell-based; conditions: dose 0.5-8 µmol
Method in brief: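 Five cancer cell lines treated with compound or DMSO (0.1 %) for 48 h. Morphology inspected by light microscopy at 10× objective.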

[6] = tested on: HCT-116; assay: Induction of apoptosis in human HCT-116 cells assessed as necrotic cells at 1 uM incubated for 48 hrs by annexin V-FITC and PI staining based flow cytometry (reference value: 0.124 %); format: functional
[7] = tested on: HeLa; assay: Induction of apoptosis in human HeLa cells assessed as necrotic cells at 0.5 uM incubated for 48 hrs by annexin V-FITC and PI staining based flow cytometry (reference value: 0.124 %); format: functional
[8] = tested on: HeLa; assay: Induction of apoptosis in human HeLa cells assessed as necrotic cells at 1 uM incubated for 48 hrs by annexin V-FITC and PI staining based flow cytometry (reference value: 0.124 %); format: functional
[9] = tested on: A-375; assay: Induction of apoptosis in human A375 cells assessed as apoptosis rate at 2 uM incubated for 48 hrs by annexin V-FITC and PI staining based flow cytometry relative to control; format: functional
[10] = tested on: A-375; assay: Induction of apoptosis in human A-375 cells assessed as necrotic cells at 2 uM incubated for 48 hrs by annexin V-FITC and PI staining based flow cytometry (reference value: 0.139 %); format: functional
[11] = tested on: HCT-116; assay: Induction of apoptosis in human HCT-116 cells assessed as late apoptotic cells at 0.5 uM incubated for 48 hrs by annexin V-FITC and PI staining based flow cytometry (reference value: 1.88 %); format: functional
[12] = tested on: HCT-116; assay: Induction of apoptosis in human HCT-116 cells assessed as viable cells at 0.5 uM incubated for 48 hrs by annexin V-FITC and PI staining based flow cytometry (reference value: 93.9 %); format: functional; conditions: read-out: Activity
[13] = tested on: HeLa; assay: Induction of apoptosis in human HeLa cells assessed as late apoptotic cells at 2 uM incubated for 48 hrs by annexin V-FITC and PI staining based flow cytometry (reference value: 0.870 %); format: functional
[14] = biological target: CDK2/Cyclin A2 (Homo sapiens, UniProt P24941); assay: Inhibition of recombinant human N-terminal GST-tagged CDK2/CyclinA2 expressed in baculovirus infected Sf21 cells using histone H1 as substrate incubated for 10 mins by luminescence based assay
[15] = tested on: NCI-H460; assay: Induction of apoptosis in human NCI-H460 cells assessed as necrotic cells at 2 uM incubated for 48 hrs by annexin V-FITC and PI staining based flow cytometry (reference value: 0.632 %); format: functional
[16] = Toxicity in Balb/c mouse xenografted with human HCT-116 cells assessed as reduction in body weight at 25 to 100 mg/kg, ip administered for 21 days and measured on day 21; format: organism-based; conditions: in vivo, 504 h, dose 25-100 mg/kg, time 21 day
Method in brief: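 BALB/c nude mice bearing HCT116 xenografts were dosed once daily by intraperitoneal injection at 25, 50 or 100 mg/kg for 21 days, starting when tumours reached 100-300 mm³. Body weight was tracked over the dosing period and compared with the blank group.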

[17] = tested on: HeLa; assay: Induction of apoptosis in human HeLa cells assessed as early apoptotic cells at 0.5 uM incubated for 48 hrs by annexin V-FITC and PI staining based flow cytometry (reference value: 0.528 %); format: functional
[18] = tested on: A-375; assay: Induction of apoptosis in human A-375 cells assessed as necrotic cells at 0.5 uM incubated for 48 hrs by annexin V-FITC and PI staining based flow cytometry (reference value: 0.139 %); format: functional
[19] = biological target: Histone deacetylase 2 (Homo sapiens, UniProt Q92769); assay: Potency index, ratio of IC50 of CS055 to IC50 of compound for inhibition of recombinant human HDAC2 using FLUOR-DE-LYS-Green as substrate incubated for 10 mins followed by substrate addition and measured after 30 mins by fluorescence based assay
[20] = tested on: A-375; assay: Induction of apoptosis in human A-375 cells assessed as necrotic cells incubated for 48 hrs by annexin V-FITC and PI staining based flow cytometry; format: functional, cell-based; conditions: dose 0.5-2 µM
[21] = tested on: NCI-H460; assay: Induction of apoptosis in human NCI-H460 cells assessed as viable cells at 2 uM incubated for 48 hrs by annexin V-FITC and PI staining based flow cytometry (reference value: 90.4 %); format: functional; conditions: read-out: Activity
[22] = tested on: HeLa; assay: Induction of apoptosis in human HeLa cells assessed as necrotic cells incubated for 48 hrs by annexin V-FITC and PI staining based flow cytometry; format: functional, cell-based; conditions: dose 0.5-2 µM
[23] = Intraperitoneal bioavailability in ICR mouse at 20 mg/kg measured upto 24 hrs by LC-MS/MS analysis; conditions: in vivo, ip
[24] = tested on: HCT-116; assay: Induction of cell cycle arrest in human HCT-116 cells assessed as G2/M phase at 0.5 uM incubated for 24 hrs by PI staining based flow cytometry (reference value: 27.46 %); format: functional
Method in brief: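 Treatment at 2, 1 and 0.5 μM for 24 h, alongside CS055 and roscovitine, against a DMSO (0.1 %) blank. Cells then stained with propidium iodide and analyzed by flow cytometry.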

[25] = tested on: HCT-116; assay: Induction of apoptosis in human HCT-116 cells assessed as apoptosis rate at 2 uM incubated for 48 hrs by annexin V-FITC and PI staining based flow cytometry relative to control; format: functional
[26] = tested on: A-375; assay: Induction of apoptosis in human A-375 cells assessed as late apoptotic cells at 0.5 uM incubated for 48 hrs by annexin V-FITC and PI staining based flow cytometry (reference value: 2.24 %); format: functional
[27] = tested on: A-375; assay: Induction of apoptosis in human A-375 cells assessed as early apoptotic cells at 2 uM incubated for 48 hrs by annexin V-FITC and PI staining based flow cytometry (reference value: 1.34 %); format: functional
[28] = tested on: A-375; assay: Induction of apoptosis in human A-375 cells assessed as early apoptotic cells at 1 uM incubated for 48 hrs by annexin V-FITC and PI staining based flow cytometry (reference value: 1.34 %); format: functional
[29] = Half life in ICR mouse at 4 mg/kg, iv measured upto 24 hrs by LC-MS/MS analysis; format: ADME, organism-based; conditions: in vivo
Method in brief: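 Male ICR mice (N=9). Single dose, either 4 mg/kg intravenous or 20 mg/kg intraperitoneal. Parameters derived: T1/2, Tmax, Cmax, AUC0-t, MRT0-t and CL, with F for the intraperitoneal arm.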

Chain of Histone deacetylase 2 (Q92769 whole entry): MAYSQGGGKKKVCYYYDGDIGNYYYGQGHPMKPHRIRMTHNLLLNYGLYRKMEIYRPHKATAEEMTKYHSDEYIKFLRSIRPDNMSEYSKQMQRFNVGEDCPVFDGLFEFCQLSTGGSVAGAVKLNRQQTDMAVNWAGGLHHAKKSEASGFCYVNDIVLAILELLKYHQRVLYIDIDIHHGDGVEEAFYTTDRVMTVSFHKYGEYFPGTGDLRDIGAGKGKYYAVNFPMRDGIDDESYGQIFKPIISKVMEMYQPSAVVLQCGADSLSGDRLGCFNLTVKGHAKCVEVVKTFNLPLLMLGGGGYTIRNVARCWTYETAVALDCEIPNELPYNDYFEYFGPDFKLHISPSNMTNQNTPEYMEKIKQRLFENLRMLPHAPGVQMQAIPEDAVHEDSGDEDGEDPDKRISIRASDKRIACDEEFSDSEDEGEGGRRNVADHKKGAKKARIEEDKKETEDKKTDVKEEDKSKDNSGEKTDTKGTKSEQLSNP

- IC50 [14]: 800 nM
- Ratio IC50 [19]: 2
- bioavailability [23]: 50.8%
- half-life [29]: 1.48 h
Compound: Cc1ccc(Nc2nc(Cl)nc3c2ncn3Cc2ccc(C(=O)Nc3ccccc3N)cc2)cc1
- Activity [1]: 0.254%
- viability at 0.5 µM [2]: 88.7%
- viability at 1 µM [3]: 8.06%
- viability at 0.5 µM [4]: 89.9%
- Activity [5]: Active
- Activity [6]: 0.65%
- Activity [7]: 0.31%
- Activity [8]: 0.363%
- Activity [9]: 91.99%
- Activity [10]: 0.453%
- Activity [11]: 16.6%
- viability at 0.5 µM [12]: 21.3%
- Activity [13]: 14.1%
- Activity [15]: 9.03%
- Activity [16]: Non-Toxic
- Activity [17]: 4.36%
- Activity [18]: 0.852%
- Activity [20]: Dose-dependent effect
- viability at 2 µM [21]: 31.9%
- Activity [22]: Dose-dependent effect
- Activity [24]: 76.99%
- Activity [25]: 89.6%
- Activity [26]: 72.2%
- Activity [27]: 7.19%
- Activity [28]: 8%
